Activity calls are given as the source filed them. The calls are words filed in the database; no cut-off is given here.
How the values were obtained:
[1] = test system: Mus musculus; test: Anticonvulsant activity in ip dosed CF1 mouse assessed as protection against maximal electroshock-induced seizure after 30 mins; assay type: functional; conditions: 0.5 h
Outline: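 Adult male albino CF-1 (Carworth Farms No. 1) mice dosed ip under the NINDS ASP; maximal electroshock seizure test. For compounds with sufficient activity, a dose-response curve was run at the time of peak effect (hours).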

[2] = Neurotoxicity in ip dosed NMRI mouse assessed as minimal motor impairment after 30 mins; assay type: toxicity, organism-based; conditions: in vivo
Outline: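 Adult male NMRI mice dosed ip at UCB Pharma. Neurological toxicity was scored on the rotorod test 30 min after dosing.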

[3] = test system: Mus musculus; test: Anticonvulsant activity in NMRI mouse assessed as protection against subcutaneous pentylenetetrazol-induced seizure at 30 to 300 mg/kg, ip after 0.5 to 4 hrs; assay type: functional, organism-based
[4] = test system: Rattus norvegicus; test: Anticonvulsant activity in po dosed Sprague-Dawley rat assessed as protection against maximal electroshock-induced seizure after 30 mins; assay type: functional; conditions: 0.5 h
[5] = Neurotoxicity in po dosed Sprague-Dawley rat assessed as minimal motor impairment after 30 mins by rotorod test; assay type: toxicity, organism-based; conditions: in vivo
[6] = species on record: Rattus norvegicus; test: Protective index, ratio of TD50 for Sprague-Dawley rat to ED50 for Sprague-Dawley rat by maximal electroshock seizure test; assay type: functional
Outline: (§1)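 Protective index computed as rotorod (mice) or behavioral (rats) TD50 divided by MES ED50, both in mg/kg in the same species and route.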

[7] = test system: Mus musculus; test: Antinociceptive activity in ip dosed NMRI mouse assessed as inhibition of formalin-induced neuropathic pain after 30 mins; assay type: functional; conditions: 0.5 h
Outline: (§2)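 NMRI mice dosed ip at UCB Pharma, then tested in the formalin model of neuropathic pain. ED50 in mg/kg read 30 min after administration. Single-dose runs report the percentage protected.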

[8] = test system: Mus musculus; test: Anticonvulsant activity in ip dosed NMRI mouse assessed as protection against maximal electroshock-induced seizure after 30 mins; assay type: functional; conditions: 0.5 h
Outline: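 Adult male NMRI mice dosed ip (UCB Pharma). MES test run per the Klitgaard procedure. […] Single-dose runs report the percentage of animals protected.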

[9] = test system: Mus musculus; test: Anticonvulsant activity in ip dosed NMRI mouse assessed as protection against 6 Hz psychomotor seizure after 30 mins; assay type: functional; conditions: 0.5 h; for minimal effective dose: read-out: MED
Outline: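 Adult male NMRI mice dosed ip (UCB Pharma). 6 Hz psychomotor seizure model at 44 mA, per Kaminski and co-workers.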

[10] = Neurotoxicity in ip dosed CF1 mouse assessed as minimal motor impairment after 30 mins; assay type: toxicity, organism-based; conditions: in vivo
[11] = test system: Mus musculus; test: Antinociceptive activity in NMRI mouse assessed as inhibition of formalin-induced neuropathic pain at 25 mg/kg, ip after 30 mins; assay type: functional, organism-based; set-up: dose 25 mg/kg; outline: as §2
[12] = test system: Mus musculus; test: Antinociceptive activity in NMRI mouse assessed as inhibition of formalin-induced neuropathic pain at 79 mg/kg, ip after 30 mins; assay type: functional; set-up: scale not given: the % may be the effect or the level left; conditions: route intraperitoneal; outline: as §2
[13] = species on record: Mus musculus; test: Protective index, ratio of TD50 for NMRI mouse to ED50 for NMRI mouse formalin-induced neuropathic pain model; assay type: functional
[14] = species on record: Mus musculus; test: Protective index, ratio of TD50 for CF1 mouse to ED50 for CF1 mouse by maximal electroshock seizure test; assay type: functional; outline: as §1
[15] = test system: Mus musculus; test: Antinociceptive activity in NMRI mouse assessed as inhibition of formalin-induced neuropathic pain at 68 mg/kg, ip after 30 mins; assay type: functional; set-up: scale not given: the % may be the effect or the level left; conditions: route intraperitoneal; outline: as §2
[16] = test system: Mus musculus; test: Anticonvulsant activity in ip dosed CF1 mouse assessed as protection against 6 Hz psychomotor seizure after 30 mins; assay type: functional; conditions: 0.5 h
Outline: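 Adult male albino CF-1 mice dosed ip (NINDS ASP). 6 Hz psychomotor seizure test at 32 mA, per Stables and Kupferberg.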

[17] = test system: Mus musculus; test: Antinociceptive activity in NMRI mouse assessed as inhibition of formalin-induced neuropathic pain at 71 mg/kg, ip after 30 mins; assay type: functional; set-up: scale not given: the % may be the effect or the level left; conditions: route intraperitoneal; outline: as §2

CC(N)C(=O)NCc1ccccc1 (racemic)
ED50 [1]: > 100 mg/kg | TD50 at 0.5 h [2]: > 300 mg/kg | Activity [3]: inactive | ED50 [4]: 14 mg/kg | TD50 at 0.5 h [5]: > 500 mg/kg | Ratio TD50/ED50 [6]: >36

CC(=O)NC(C)C(=O)NCc1ccccc1 (racemic)
ED50 [1]: 76 mg/kg | TD50 at 0.5 h [2]: 450 mg/kg

CCCC[C@@H](N)C(=O)NCc1ccccc1
ED50 [7]: > 71 mg/kg | ED50 [8]: 23 mg/kg | ED50 [9]: 93 mg/kg

CC(=O)N[C@@H](C(=O)NCc1ccccc1)C(C)C
ED50 [1]: < 100 mg/kg | TD50 at 0.5 h [2]: > 300 mg/kg

CSCC[C@@H](N)C(=O)NCc1ccccc1
ED50 [7]: > 76 mg/kg | ED50 [8]: 75 mg/kg | minimal effective dose [9]: 130 mg/kg

N[C@@H](CO)C(=O)NCc1ccccc1
ED50 [7]: > 62 mg/kg | ED50 [9]: > 62 mg/kg | TD50 at 0.5 h [10]: > 110 mg/kg

CC(=O)NC(CN)C(=O)NCc1ccccc1 (racemic)
TD50 at 0.5 h [2]: > 100 mg/kg

CC(=O)NC(CN1CCOCC1)C(=O)NCc1ccccc1 (racemic)
ED50 [1]: < 100 mg/kg | TD50 at 0.5 h [2]: 300 mg/kg

CCCC(NC(C)=O)C(=O)NCc1ccccc1 (racemic)
ED50 [1]: 38 mg/kg

COCC(N)C(=O)NCc1ccccc1 (racemic)
ED50 [1]: 84 mg/kg | TD50 at 0.5 h [2]: 290 mg/kg

COC[C@H](NC(C)=O)C(=O)NCc1ccccc1
TD50 at 0.5 h [2]: > 300 mg/kg

COC[C@@H](NC(C)=O)C(=O)NCc1ccccc1 [LACOSAMIDE]
Activity [3]: inactive | TD50 at 0.5 h [5]: > 500 mg/kg

N[C@@H](C(=O)NCc1ccccc1)C1CCCCC1
ED50 [8]: 28 mg/kg | minimal effective dose [9]: 140 mg/kg | Activity [11]: inactive | Activity [12]: 95%

C=CCOCC(NC(C)=O)C(=O)NCc1ccccc1 (racemic)
ED50 [1]: < 30 mg/kg | TD50 at 0.5 h [2]: < 30 mg/kg

CC(C)(C)[C@H](N)C(=O)NCc1ccccc1
TD50 at 0.5 h [2]: 100 mg/kg | Activity [3]: inactive | ED50 [4]: > 30 mg/kg | TD50 at 0.5 h [5]: > 30 mg/kg

CC(=O)NC(C(=O)NCc1ccccc1)c1ccsc1 (racemic)
ED50 [1]: 88 mg/kg

COC[C@@H](N)C(=O)NCc1ccccc1
TD50 at 0.5 h [10]: > 120 mg/kg | TD50 at 0.5 h [2]: < 30 mg/kg | Ratio TD50/ED50 [13]: >1.8 | Activity [3]: inactive

CC(C)[C@@H](N)C(=O)NCc1ccccc1
minimal effective dose ([8]; read-out: MED): 16 mg/kg | Ratio TD50/ED50 [14]: 4.7 | Ratio TD50/ED50 [13]: 2.4 | Activity [3]: inactive | TD50 at 0.5 h [5]: > 500 mg/kg

CCCC(N)C(=O)NCc1ccccc1 (racemic)
ED50 [8]: 39 mg/kg | minimal effective dose [9]: 120 mg/kg | Activity [15]: 17%

CC[C@@H](N)C(=O)NCc1ccccc1
ED50 [7]: 22 mg/kg | ED50 [1]: 18 mg/kg | ED50 [8]: 16 mg/kg | minimal effective dose [9]: 62 mg/kg | ED50 [16]: 50 mg/kg | TD50 at 0.5 h [2]: 80 mg/kg | Ratio TD50/ED50 [14]: 4.4 | Activity [3]: inactive | ED50 [4]: 11 mg/kg | TD50 at 0.5 h [5]: > 500 mg/kg | Ratio TD50/ED50 [6]: >45

CCCC(CCC)C(=O)O [VALPROIC ACID]
ED50 [1]: 270 mg/kg

CC(=O)NC(C(=O)NCc1ccccc1)c1ccccc1 (racemic)
ED50 [1]: 20 mg/kg

CCC[C@H](N)C(=O)NCc1ccccc1
ED50 [7]: 100 mg/kg | ED50 [8]: > 37 mg/kg | ED50 [9]: > 210 mg/kg

COC[C@H](N)C(=O)NCc1ccccc1
Ratio TD50/ED50 [13]: 0.5

CC(=O)N[C@H](C)C(=O)NCc1ccccc1
TD50 at 0.5 h [2]: 210 mg/kg

CCOCC(N)C(=O)NCc1ccccc1 (racemic)
ED50 [7]: 71 mg/kg | Activity [17]: 19% | ED50 [8]: 73 mg/kg | ED50 [9]: 120 mg/kg | Activity [3]: inactive

— ChEMBL document CHEMBL2146408, “Primary amino acid derivatives: compounds with anticonvulsant and neuropathic pain protection activities” (J Med Chem, 2011)
